Measured values reported in PMC2233693 (The Journal of General Physiology, 2000).
Changes are numbered by the printed parent chain.

Assays:
[1] = molecular target: T1, wild-type bovine olfactory CNG channel (α3 subunit) (Bos taurus, UniProt Q03041); assay: External Ca2+ blockage of single-channel current, outside-out patches; type: biochemical; conditions: for effect on single-channel current: 5 μM cGMP; for n (single-channel Ca2+ blockage): Fig. 7 patch
T1 sequence (Q03041 1-663): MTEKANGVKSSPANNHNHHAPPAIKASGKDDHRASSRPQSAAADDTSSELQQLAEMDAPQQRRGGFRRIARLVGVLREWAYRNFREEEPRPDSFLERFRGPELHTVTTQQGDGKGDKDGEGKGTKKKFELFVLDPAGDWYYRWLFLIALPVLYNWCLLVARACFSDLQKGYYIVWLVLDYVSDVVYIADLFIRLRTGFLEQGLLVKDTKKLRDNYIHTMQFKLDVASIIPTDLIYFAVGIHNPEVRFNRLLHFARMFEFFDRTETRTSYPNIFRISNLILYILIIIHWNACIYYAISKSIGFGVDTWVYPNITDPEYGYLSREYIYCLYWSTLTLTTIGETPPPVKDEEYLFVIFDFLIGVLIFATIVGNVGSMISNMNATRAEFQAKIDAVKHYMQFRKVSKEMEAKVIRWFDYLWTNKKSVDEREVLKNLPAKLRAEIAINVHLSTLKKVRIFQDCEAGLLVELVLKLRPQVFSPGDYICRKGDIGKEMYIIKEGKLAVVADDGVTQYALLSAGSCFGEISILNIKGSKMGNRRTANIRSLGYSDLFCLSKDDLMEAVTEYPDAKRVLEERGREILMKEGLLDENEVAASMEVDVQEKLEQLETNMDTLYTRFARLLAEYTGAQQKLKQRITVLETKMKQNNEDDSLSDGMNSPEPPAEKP
How it was run: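 Outside-out oocyte patches with cGMP in the pipette (wild-type 5 μM, E340G 1 mM) and increasing external Ca2+. Single-channel currents at +80 and −80 mV, filtered at 2 kHz, sampled at 10 kHz. Amplitudes from all-points histograms (30 s) fitted with summed Gaussians, normalised to divalent-free current, Hill-fitted for Ki and n. Two further patches per channel type.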

[2] = molecular target: T2, E340Q mutant bovine olfactory CNG channel (Bos taurus, UniProt Q03041, E340Q); assay: Estimate from current variance versus mean amplitude of macroscopic currents; type: biochemical; conditions: estimated from variance/mean at various cGMP concentrations
T2 sequence (Q03041 1-663 E340Q): T1 sequence (Q03041 1-663) with E340Q
How it was run: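 Single-channel amplitude not directly measurable. Assuming a single open state, current amplitude and maximal open probability were estimated from the relation between current variance and mean amplitude of macroscopic currents recorded at various cGMP concentrations, in patches from mRNA-injected Xenopus oocytes.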

Compound	effect on single-channel current ([1]; 50 μM external Ca2+, −80 mV)	effect on single-channel current ([1]; 1 mM external Ca2+, −80 mV)	n (single-channel Ca2+ blockage) ([1]; +80 mV)	n (single-channel Ca2+ blockage) ([1]; −80 mV)	maximal open probability [2]
[Ca+2] [Ca^2+]	partial blockage	no current was detected	1	1.1	–
Nc1nc2c(ncn2[C@@H]2O[C@@H]3COP(=O)(O)O[C@H]3[C@H]2O)c(=O)[nH]1 [cGMP]	–	–	–	–	0.9
